Reference: ChEMBL document CHEMBL1148942, “Cucurbitane triterpenoids from Leucopaxillus gentianeus” (J Nat Prod, 2004)

What was measured:
Assay type in all cases: functional, cell-based
A549 = experiment: Cytotoxicity against human A549 cells after 24 hrs by MTT assay; settings: A549, 24 h
How it was run: (§1)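 ATCC cells kept adherent at 37 °C, 5% CO2 (A549: F12K + 10% FBS; HepG2, MCF-7: MEM + 1 mM pyruvate + 10% FBS; CAKI 1: McCoy's + 10% FBS). Seeded and grown 24 h, then exposed 24 h to compounds in FBS-free medium (final DMSO 0.25%). PBS wash, MTT 0.5 mg/mL in phenol-red-free MEM for 3 h at 37 °C, formazan dissolved in DMSO, read at A540. Two experiments in triplicate; IC50 derived.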

CAKI-1 = experiment: Cytotoxicity against human Caki1 cells after 24 hrs by MTT assay; settings: CAKI-1, 24 h; how it was run: as §1
HepG2 = experiment: Cytotoxicity against human HepG2 cells after 24 hrs by MTT assay; settings: HepG2, 24 h; how it was run: as §1
MCF7 = experiment: Cytotoxicity against human MCF7 cells after 24 hrs by MTT assay; settings: MCF7, 24 h; how it was run: as §1

CC(=O)O[C@H](C[C@@H](OC(C)=O)C(C)(C)O)[C@@H](C)[C@H]1CC[C@@]2(C)[C@@H]3CC=C4[C@@H](CCC(=O)C4(C)C)[C@]3(C)[C@]3(O)C[C@]12CO3 [LEUCOPAXILLONE B]
IC50 (A549): 155 µM
IC50 (CAKI-1): 30.3 µM
IC50 (HepG2): 86.9 µM
IC50 (MCF7): 86.9 µM

CC(=O)OC(C)(C)/C=C/C(=O)[C@](C)(O)[C@H]1[C@H](O)C[C@@]2(C)[C@@H]3CC=C4[C@H](C[C@H](O)C(=O)C4(C)C)[C@]3(C)C(=O)C[C@]12C [CUCURBITACIN B]
IC50 (A549): 46.6 µM
IC50 (CAKI-1): 7.1 µM
IC50 (HepG2): 0.76 µM
IC50 (MCF7): 0.78 µM

CC(=O)O[C@H](C[C@@H](OC(C)=O)C(C)(C)O)[C@@H](C)[C@H]1CC[C@@]2(C)[C@@H]3CC=C4[C@@H](CCC(=O)C4(C)C)[C@]3(C)CC[C@]12CO [LEUCOPAXILLONE A]
IC50 (A549): > 300 µM
IC50 (CAKI-1): 108 µM
IC50 (HepG2): 96.7 µM
IC50 (MCF7): 7.94 µM
